Assay [1] has as its system Staphylococcus aureus. Kind of assay: Antibacterial activity against Staphylococcus aureus ATCC 6538 after 24 hrs by INT dye based microdilution assay. Type of assay: functional. The conditions noted are these: ATCC 6538, 24 h. An outline of the steps:
(§1)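 Broth microdilution in tryptic soy broth: overnight bacterial culture adjusted to 1×10^5 CFU/mL, 1.0×10^4 CFU per well; compounds dissolved in 5% DMSO, tested at 0.001-1.0 mg/ml; 24 h at 37°C. Streptomycin and ampicillin as positive controls, 5% DMSO as negative control; duplicate, repeated three times.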
(In general: Broth dilution looks for growth in wells or tubes with falling amounts of substance.)

A further assay concerns Bacillus cereus. In words: Antibacterial activity against Bacillus cereus after 24 hrs by INT dye based microdilution assay. The format is functional. In short, it runs like this:
as §1

Another assay concerns Listeria monocytogenes. In words: Antibacterial activity against Listeria monocytogenes NCTC 7973 after 24 hrs by INT dye based microdilution assay. Type of assay: functional. The conditions noted are these: NCTC 7973, 24 h. An outline of the steps:
as §1

The subject of the next assay is Micrococcus flavus. In words: Antibacterial activity against Micrococcus flavus ATCC 10240 after 24 hrs by INT dye based microdilution assay. To be noted: ATCC 10240, 24 h. The format is functional. In short, it runs like this: as §1
The subject of a further assay is Salmonella typhimurium. In words: Antibacterial activity against Salmonella typhimurium ATCC 13311 after 24 hrs by INT dye based microdilution assay. The format is functional, Salmonella enterica subsp. enterica serovar Typhimurium. To be noted: Salmonella enterica, ATCC 13311, 24 h. In short, it runs like this:
as §1

Another assay has as its system Enterobacter cloacae. In words: Antibacterial activity against Enterobacter cloacae after 24 hrs by INT dye based microdilution assay. Type of assay: functional. In short, it runs like this: as §1
Assay [2] has as its system Pseudomonas aeruginosa. In words: Antibacterial activity against Pseudomonas aeruginosa ATCC 27853 after 24 hrs by INT dye based microdilution assay. Type of assay: functional. To be noted: ATCC 27853, 24 h. In short, it runs like this:
as §1

Assay [3] concerns Escherichia coli. In words: Antibacterial activity against Escherichia coli ATCC 35210 after 24 hrs by INT dye based microdilution assay. The conditions noted are these: ATCC 35210, 24 h. The format is functional. An outline of the steps: as §1
The subject of assay [4] is Pseudomonas aeruginosa. Kind of assay: Antibacterial activity against drug-resistant Pseudomonas aeruginosa after 24 hrs by INT dye based microdilution assay. Type of assay: functional. An outline of the steps:
(§2)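 Broth microdilution in tryptic soy broth. Overnight culture adjusted to 1×10^5 CFU/mL, giving 1.0×10^4 CFU per well. Compounds dissolved in 5% DMSO and tested at 0.001-1.0 mg/ml. Plates incubated 24 h at 37°C. INT (0.2 mg/mL) then added, with 30 min at 37°C. Duplicate, repeated three times.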

For assay [5], the system named is Escherichia coli. In words: Antibacterial activity against drug-resistant Escherichia coli after 24 hrs by INT dye based microdilution assay. The format is functional. In short, it runs like this: as §2
For another assay, the system named is Aspergillus fumigatus. Kind of assay: Antifungal activity against Aspergillus fumigatus isolate 1022 after 72 hrs by serial dilution assay. The format is functional. To be noted: isolate 1022, 72 h. An outline of the steps: (§3)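 Modified microdilution: fungal spores washed off malt agar with sterile 0.85% saline plus 0.1% Tween 80, adjusted to about 1.0×10^5 per 100 µL well. Compounds in 5% DMSO (0.001-1.0 mg/ml) in malt broth; 72 h at 28°C on rotary shaker (160 rpm). MIC is lowest concentration without visible growth under binocular microscope. Bifonazole and ketoconazole controls (1-3500 µg/mL); three independent experiments in duplicate.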

The test system of another assay is Aspergillus versicolor. Kind of assay: Antifungal activity against Aspergillus versicolor ATCC 11730 after 72 hrs by serial dilution assay. Type of assay: functional. To be noted: ATCC 11730, 72 h. In short, it runs like this: as §3
Another assay deals with Aspergillus ochraceus. In words: Antifungal activity against Aspergillus ochraceus ATCC 12066 after 72 hrs by serial dilution assay. The conditions noted are these: ATCC 12066, 72 h. The format is functional. In short, it runs like this: as §3
The test system of the next assay is Aspergillus niger. In words: Antifungal activity against Aspergillus niger ATCC 6275 after 72 hrs by serial dilution assay. The format is functional. To be noted: ATCC 6275, 72 h. In short, it runs like this: as §3
The next assay relates to Trichoderma viride. Kind of assay: Antifungal activity against Trichoderma viride IAM 5061 after 72 hrs by serial dilution assay. Type of assay: functional. The conditions noted are these: IAM 5061, 72 h. In short, it runs like this: as §3
The test system of a further assay is Talaromyces funiculosus. In words: Antifungal activity against Penicillium funiculosum ATCC 36839 after 72 hrs by serial dilution assay. Type of assay: functional. To be noted: ATCC 36839, 72 h. In short, it runs like this:
as §3

For another assay, the system named is Penicillium ochrochloron. Kind of assay: Antifungal activity against Penicillium ochrochloron ATCC 9112 after 72 hrs by serial dilution assay. The format is functional. To be noted: ATCC 9112, 72 h. In short, it runs like this:
as §3

For the next assay, the system named is Penicillium verrucosum. In words: Antifungal activity against Penicillium cyclopium var verucosum after 72 hrs by serial dilution assay. The format is functional. An outline of the steps:
as §3

The test system of assay [6] is Staphylococcus aureus. Kind of assay: Antibacterial activity against methicillin-resistant Staphylococcus aureus after 24 hrs by INT dye based microdilution assay. The format is functional. An outline of the steps:
as §2

SMILES strings stand for the structures. ≈ marks a conversion by molar mass, not a printed value.

The term MIC denotes the lowest concentration found to suppress growth. High values mean a less susceptible organism, low ones a more susceptible organism.

Regarding `CC1(C)S[C@@H]2[C@H](NC(=O)[C@H](N)c3ccccc3)C(=O)N2[C@H]1C(=O)O` [AMPICILLIN], the MIC worked out at 0.248 µM (≈ 0.0867 µg/mL) in the assay with Staphylococcus aureus [1]; 248 µM (≈ 86.7 µg/mL) with Bacillus cereus; 372 µM (≈ 130 µg/mL) against Listeria monocytogenes; 248 µM (≈ 86.7 µg/mL) against Micrococcus flavus; 248 µM (≈ 86.7 µg/mL) in the assay on Salmonella typhimurium; 248 µM (≈ 86.7 µg/mL) in the assay with Enterobacter cloacae. In addition, the MIC in the assay with Pseudomonas aeruginosa [2] stood at 744 µM (≈ 260 µg/mL); in the assay on Escherichia coli [3], 0.372 µM (≈ 0.13 µg/mL); in the assay on Pseudomonas aeruginosa [4] it was 1240 µM (≈ 433 µg/mL); in the assay with Escherichia coli [5], 1.24 µM (≈ 0.433 µg/mL).
In the case of `CN(C)c1ccc(/C=C2/S/C(=N/c3nnc(C45CC6CC(CC(C6)C4)C5)s3)NC2=O)cc1`, the MIC is 0.139 µM (≈ 0.0648 µg/mL) with Staphylococcus aureus [1]; 139 µM (≈ 64.8 µg/mL) against Bacillus cereus; 69.5 µM (≈ 32.4 µg/mL) in the assay with Listeria monocytogenes; 139 µM (≈ 64.8 µg/mL) with Micrococcus flavus; 69.5 µM (≈ 32.4 µg/mL) in the assay with Salmonella typhimurium; 139 µM (≈ 64.8 µg/mL) in the assay with Enterobacter cloacae. The minimum inhibitory concentration (MIC) in the assay on Pseudomonas aeruginosa [2] worked out at 69.5 µM (≈ 32.4 µg/mL); against Escherichia coli [3] it was 0.139 µM (≈ 0.0648 µg/mL); in the assay on Aspergillus fumigatus, 301 µM (≈ 140 µg/mL); against Aspergillus versicolor, 150 µM (≈ 69.8 µg/mL); in the assay with Aspergillus ochraceus, 150 µM (≈ 69.8 µg/mL); against Aspergillus niger it was 150 µM (≈ 69.8 µg/mL). Moreover, the MIC in the assay with Trichoderma viride was 301 µM (≈ 140 µg/mL); in the assay on Talaromyces funiculosus, 150 µM (≈ 69.8 µg/mL); with Penicillium ochrochloron, 150 µM (≈ 69.8 µg/mL); against Penicillium verrucosum, 0.301 µM (≈ 0.14 µg/mL); against Staphylococcus aureus [6], 0.15 µM (≈ 0.0701 µg/mL); in the assay with Pseudomonas aeruginosa [4], 150 µM (≈ 70.1 µg/mL). This molecule also yielded an MIC with Escherichia coli [5] of 0.0751 µM (≈ 0.035 µg/mL).
As to `O=C1N/C(=N\c2nnc(C34CC5CC(CC(C5)C3)C4)s2)S/C1=C/c1ccc(Cl)cc1Cl`, the MIC was 0.0203 µM (≈ 0.00998 µg/mL) in the assay with Staphylococcus aureus [1]; 163 µM (≈ 80.1 µg/mL) in the assay on Bacillus cereus; 163 µM (≈ 80.1 µg/mL) in the assay with Listeria monocytogenes; 163 µM (≈ 80.1 µg/mL) against Micrococcus flavus; 81.5 µM (≈ 40.1 µg/mL) against Salmonella typhimurium; 163 µM (≈ 80.1 µg/mL) against Enterobacter cloacae. The MIC against Pseudomonas aeruginosa [2] stood at 163 µM (≈ 80.1 µg/mL); against Escherichia coli [3] it was 0.163 µM (≈ 0.0801 µg/mL); against Aspergillus fumigatus it was 81.4 µM (≈ 40 µg/mL); in the assay with Aspergillus versicolor, 163 µM (≈ 80.1 µg/mL); against Aspergillus ochraceus, 81.4 µM (≈ 40 µg/mL); with Aspergillus niger, 81.4 µM (≈ 40 µg/mL). The MIC in the assay with Trichoderma viride was 81.4 µM (≈ 40 µg/mL); in the assay on Talaromyces funiculosus, 163 µM (≈ 80.1 µg/mL); against Penicillium ochrochloron, 163 µM (≈ 80.1 µg/mL); in the assay on Penicillium verrucosum it was 0.0814 µM (≈ 0.04 µg/mL); against Staphylococcus aureus [6] it was 0.0814 µM (≈ 0.04 µg/mL); against Pseudomonas aeruginosa [4] it was 163 µM (≈ 80 µg/mL). Also, the MIC with Escherichia coli [5] turned out to be 0.0203 µM (≈ 0.00998 µg/mL).
As for `O=C1N/C(=N\c2nnc(C34CC5CC(CC(C5)C3)C4)s2)S/C1=C/c1ccc([N+](=O)[O-])cc1`, the MIC against Staphylococcus aureus [1] came to 0.0165 µM (≈ 0.00772 µg/mL); in the assay with Bacillus cereus, 16.5 µM (≈ 7.72 µg/mL); in the assay with Listeria monocytogenes, 33 µM (≈ 15.4 µg/mL); with Micrococcus flavus, 22 µM (≈ 10.3 µg/mL); in the assay with Salmonella typhimurium, 16.5 µM (≈ 7.72 µg/mL); in the assay with Enterobacter cloacae it was 18 µM (≈ 8.42 µg/mL). In addition, the MIC in the assay on Pseudomonas aeruginosa [2] worked out at 22 µM (≈ 10.3 µg/mL); with Escherichia coli [3], 0.022 µM (≈ 0.0103 µg/mL); against Aspergillus fumigatus, 8 µM (≈ 3.74 µg/mL); against Aspergillus versicolor, 8 µM (≈ 3.74 µg/mL); against Aspergillus ochraceus, 12.3 µM (≈ 5.75 µg/mL); against Aspergillus niger it was 16.5 µM (≈ 7.72 µg/mL). The MIC turned out to be 6 µM (≈ 2.81 µg/mL) against Trichoderma viride; 12.3 µM (≈ 5.75 µg/mL) with Talaromyces funiculosus; 8 µM (≈ 3.74 µg/mL) with Penicillium ochrochloron; 0.0165 µM (≈ 0.00772 µg/mL) against Penicillium verrucosum; 0.008 µM (≈ 0.00374 µg/mL) with Staphylococcus aureus [6]; 8 µM (≈ 3.74 µg/mL) in the assay with Pseudomonas aeruginosa [4]. Further, the lowest concentration to inhibit growth in the assay with Escherichia coli [5] (MIC) was 0.006 µM (≈ 0.00281 µg/mL).
`O=C1N/C(=N\c2nnc(C34CC5CC(CC(C5)C3)C4)s2)S/C1=C/c1ccccc1`: the MIC against Staphylococcus aureus [1] was determined as 0.0473 µM (≈ 0.02 µg/mL); against Bacillus cereus, 94.7 µM (≈ 40 µg/mL); with Listeria monocytogenes, 94.7 µM (≈ 40 µg/mL); in the assay on Micrococcus flavus, 94.7 µM (≈ 40 µg/mL); against Salmonella typhimurium it was 23.6 µM (≈ 9.97 µg/mL); against Enterobacter cloacae, 94.7 µM (≈ 40 µg/mL). In addition, the MIC against Pseudomonas aeruginosa [2] was 94.7 µM (≈ 40 µg/mL); in the assay with Escherichia coli [3] it was 0.0947 µM (≈ 0.04 µg/mL); against Aspergillus fumigatus, 47.5 µM (≈ 20.1 µg/mL); in the assay on Aspergillus versicolor it was 95 µM (≈ 40.1 µg/mL); against Aspergillus ochraceus it was 47.5 µM (≈ 20.1 µg/mL); in the assay with Aspergillus niger, 95 µM (≈ 40.1 µg/mL). For the same molecule, the MIC with Trichoderma viride was 47.5 µM (≈ 20.1 µg/mL); in the assay with Talaromyces funiculosus, 47.5 µM (≈ 20.1 µg/mL); against Penicillium ochrochloron it was 47.5 µM (≈ 20.1 µg/mL); in the assay on Penicillium verrucosum it was 0.095 µM (≈ 0.0401 µg/mL); against Staphylococcus aureus [6] it was 0.0473 µM (≈ 0.02 µg/mL); in the assay with Pseudomonas aeruginosa [4], 47.3 µM (≈ 20 µg/mL). In addition, the MIC against Escherichia coli [5] was 0.0236 µM (≈ 0.00997 µg/mL).

For the origin of these results see ChEMBL document CHEMBL4229530, “5-Adamantan thiadiazole-based thiazolidinones as antimicrobial agents. Design, synthesis, molecular docking and evaluation” (2018).
